Experimental data as given in ChEMBL document CHEMBL2407049, “Cyclopeptide alkaloids: stereochemistry and synthesis of the precursors of discarines C and D and myrianthine A” (2013).

Key:
Candida dubliniensis = assay: Antifungal activity against Candida dubliniensis SM 26 clinical isolate assessed as concentration required to inhibit fungal growth after 24 hrs by TLC assay; assay type: functional
In short: (§1)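 Direct TLC bioautography: compound amounts from 50 to 1.56 μg applied to precoated TLC plates, overlaid with Mueller Hinton or Sabouraud agar inoculated with microorganism suspension (10⁵ cfu mL⁻¹). Plates incubated 24 h at 37 °C, then stained with aqueous 2,3,5-triphenyltetrazolium chloride (1 mg mL⁻¹). The lowest amount giving an inhibition zone was recorded; <50 μg counted active. Triplicate.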

Candida tropicalis = assay: Antifungal activity against Candida tropicalis ATCC 750 assessed as concentration required to inhibit fungal growth after 24 hrs by TLC assay; assay type: functional; in short: as §1
Cryptococcus neoformans = assay: Antifungal activity against Cryptococcus neoformans ATCC 28952 assessed as concentration required to inhibit fungal growth after 24 hrs by TLC assay; assay type: functional; in short: as §1
Candida albicans = assay: Antifungal activity against Candida albicans ATCC 10231 assessed as concentration required to inhibit fungal growth after 24 hrs by TLC assay; assay type: functional; in short: as §1
Saccharomyces cerevisiae = assay: Antifungal activity against Saccharomyces cerevisiae ATCC 2601 assessed as concentration required to inhibit fungal growth after 24 hrs by TLC assay; assay type: functional; in short: as §1
Staphylococcus aureus = assay: Antibacterial activity against Staphylococcus aureus ATCC 6538p assessed as concentration required to inhibit bacterial growth after 24 hrs by TLC assay; assay type: functional; in short: as §1
Kocuria rhizophila = assay: Antibacterial activity against Micrococcus luteus ATCC 9341 assessed as concentration required to inhibit bacterial growth after 24 hrs by TLC assay; assay type: functional; in short: as §1
[1] = Antibacterial activity against Salmonella Setubal ATCC 19196 assessed as concentration required to inhibit bacterial growth after 24 hrs by TLC assay; assay type: functional, Salmonella enterica subsp. enterica serovar Setubal; in short: as §1
[2] = test system: Staphylococcus epidermidis; assay: Antibacterial activity against Staphylococcus epidermidis ATCC 12228 assessed as concentration required to inhibit bacterial growth after 24 hrs by TLC assay; assay type: functional; in short: as §1
Escherichia coli = assay: Antibacterial activity against Escherichia coli ATCC 11103 assessed as concentration required to inhibit bacterial growth after 24 hrs by TLC assay; assay type: functional; in short: as §1
Klebsiella pneumoniae = assay: Antibacterial activity against Klebsiella pneumoniae ATCC 10031 assessed as concentration required to inhibit bacterial growth after 24 hrs by TLC assay; assay type: functional; in short: as §1

| Compound | Activity (Candida dubliniensis) | Activity (Candida tropicalis) | Activity (Cryptococcus neoformans) | Activity (Candida albicans) | Activity (Saccharomyces cerevisiae) | Activity (Staphylococcus aureus) | Activity (Kocuria rhizophila) | Activity [1] | Activity [2] | Activity (Escherichia coli) | Activity (Klebsiella pneumoniae) |
| --- | --- | --- | --- | --- | --- | --- | --- | --- | --- | --- | --- |
| CC(C)C[C@@H](C(=O)N[C@@H]1C(=O)N[C@@H](Cc2ccccc2)C(=O)N/C=C\c2ccc(cc2)O[C@H]1c1ccccc1)N(C)C | >50 µg | >50 µg | >50 µg | >50 µg | >50 µg | >50 µg | >50 µg | >50 µg | >50 µg | >50 µg | >50 µg |
| COC(=O)[C@H](CC(C)C)NC(=O)[C@H](NC(=O)[C@@H](N)CC(C)C)[C@@H](O)c1ccccc1 | <50 µg | <50 µg | <50 µg | <50 µg | <50 µg | <50 µg | <50 µg | <50 µg | <50 µg | <50 µg | <50 µg |
| COC(=O)[C@H](Cc1ccccc1)NC(=O)[C@@H](NC(=O)[C@@H](N)CC(C)C)[C@H](O)c1ccccc1 | <50 µg | <50 µg | <50 µg | <50 µg | <50 µg | <50 µg | <50 µg | <50 µg | >50 µg | 1.5 µg | <50 µg |
| CC[C@H](C)[C@H](NC(=O)[C@H](NC(=O)[C@@H](N)CC(C)C)[C@@H](O)c1ccccc1)C(=O)OC | <50 µg | <50 µg | <50 µg | <50 µg | <50 µg | <50 µg | <50 µg | <50 µg | <50 µg | <50 µg | <50 µg |
| COC(=O)[C@H](Cc1ccccc1)NC(=O)[C@H](NC(=O)[C@H](CC(C)C)N(C)C)[C@@H](O)c1ccccc1 | <50 µg | <50 µg | <50 µg | <50 µg | <50 µg | <50 µg | <50 µg | <50 µg | <50 µg | <50 µg | <50 µg |
| COC(=O)[C@H](Cc1ccccc1)NC(=O)[C@H]([C@H](O)c1ccccc1)N1CN(C)[C@@H](CC(C)C)C1=O | <50 µg | <50 µg | <50 µg | <50 µg | <50 µg | <50 µg | <50 µg | 25 µg | 50 µg | >50 µg | 50 µg |
| CC[C@H](C)[C@@H]1NC(=O)[C@@H](NC(=O)[C@H](CC(C)C)N(C)C)[C@H](c2ccccc2)Oc2ccc(cc2)/C=C\NC1=O (mixture of isomers) | >50 µg | >50 µg | >50 µg | >50 µg | >50 µg | >50 µg | >50 µg | >50 µg | >50 µg | >50 µg | >50 µg |
| CC(C)C[C@@H]1NC(=O)[C@@H](NC(=O)[C@H](CC(C)C)N(C)C)[C@H](c2ccccc2)Oc2ccc(cc2)/C=C\NC1=O (mixture of isomers) | >50 µg | >50 µg | >50 µg | >50 µg | >50 µg | >50 µg | >50 µg | >50 µg | >50 µg | >50 µg | >50 µg |
| CC[C@H](C)[C@H](NC(=O)[C@@H]([C@H](Oc1ccc(C=O)cc1)c1ccccc1)N1CN(C)[C@@H](CC(C)C)C1=O)C(=O)OC (mixture of isomers) | <50 µg | <50 µg | <50 µg | <50 µg | <50 µg | <50 µg | <50 µg | <50 µg | <50 µg | <50 µg | <50 µg |
| CC[C@H](C)[C@H](NC(=O)[C@H]([C@@H](Oc1ccc(C=O)cc1)c1ccccc1)N1CN(C)[C@@H](CC(C)C)C1=O)C(=O)OC (mixture of isomers) | <50 µg | <50 µg | <50 µg | <50 µg | <50 µg | <50 µg | <50 µg | <50 µg | <50 µg | <50 µg | <50 µg |
| COC(=O)[C@H](Cc1ccccc1)NC(=O)[C@@H]([C@H](Oc1ccc(C=O)cc1)c1ccccc1)N1CN(C)[C@@H](CC(C)C)C1=O (mixture of isomers) | <50 µg | <50 µg | <50 µg | <50 µg | <50 µg | <50 µg | <50 µg | <50 µg | <50 µg | <50 µg | <50 µg |
| COC(=O)[C@H](Cc1ccccc1)NC(=O)[C@@H]([C@@H](O)c1ccccc1)N1CN(C)[C@@H](CC(C)C)C1=O (mixture of isomers) | <50 µg | <50 µg | <50 µg | <50 µg | <50 µg | <50 µg | <50 µg | 12.5 µg | 6.2 µg | 3.1 µg | 6.2 µg |
| CC[C@H](C)[C@H](NC(=O)[C@@H]([C@@H](O)c1ccccc1)N1CN(C)[C@@H](CC(C)C)C1=O)C(=O)OC (mixture of isomers) | <50 µg | <50 µg | <50 µg | <50 µg | <50 µg | <50 µg | <50 µg | <50 µg | <50 µg | <50 µg | <50 µg |
| COC(=O)[C@H](CC(C)C)NC(=O)[C@@H](NC(=O)[C@H](CC(C)C)N(C)C)[C@@H](Oc1ccc(C=O)cc1)c1ccccc1 (mixture of isomers) | <50 µg | <50 µg | <50 µg | <50 µg | <50 µg | <50 µg | <50 µg | <50 µg | <50 µg | <50 µg | <50 µg |
| COC(=O)[C@H](CC(C)C)NC(=O)[C@H](NC(=O)[C@H](CC(C)C)N(C)C)[C@H](Oc1ccc(C=O)cc1)c1ccccc1 (mixture of isomers) | <50 µg | <50 µg | <50 µg | <50 µg | <50 µg | <50 µg | <50 µg | <50 µg | <50 µg | <50 µg | <50 µg |
| COC(=O)[C@H](CC(C)C)NC(=O)[C@H]([C@@H](Oc1ccc(C=O)cc1)c1ccccc1)N1CN(C)[C@@H](CC(C)C)C1=O (mixture of isomers) | <50 µg | <50 µg | <50 µg | <50 µg | <50 µg | <50 µg | <50 µg | <50 µg | <50 µg | <50 µg | <50 µg |
| COC(=O)[C@H](CC(C)C)NC(=O)[C@@H]([C@H](Oc1ccc(C=O)cc1)c1ccccc1)N1CN(C)[C@@H](CC(C)C)C1=O (mixture of isomers) | <50 µg | <50 µg | <50 µg | <50 µg | <50 µg | <50 µg | <50 µg | <50 µg | <50 µg | <50 µg | <50 µg |
| COC(=O)[C@H](Cc1ccccc1)NC(=O)[C@H]([C@@H](Oc1ccc(C=O)cc1)c1ccccc1)N1CN(C)[C@@H](CC(C)C)C1=O (mixture of isomers) | <50 µg | <50 µg | <50 µg | <50 µg | <50 µg | <50 µg | <50 µg | <50 µg | <50 µg | <50 µg | <50 µg |
